Laboratory results from ChEMBL document CHEMBL4706704, “Potential of substituted quinazolines to interact with multiple targets in the treatment of cancer” (Bioorg Med Chem, 2021).

Key:
[1] = biological target: T1, Vascular endothelial growth factor receptor 2 (Homo sapiens, UniProt P35968); assay: Inhibition of VEGFR2 in human U251 cells preincubated for 60 mins followed by VEGF stimulation and measured after 10 mins by ELISA; type: cell-based, U-251
[2] = biological target: T2, Platelet-derived growth factor receptor beta (Homo sapiens, UniProt P09619); assay: Inhibition of PDGFRbeta in human SH-SY5Y cells preincubated for 60 mins followed by PDGF stimulation and measured after 10 mins by ELISA; type: cell-based
MDA-MB-435 = assay: Antiproliferative activity against human MDA-MB-435 cells assessed as reduction in cell viability by Sulforhodamine B assay; type: functional, cell-based
Outline: (§1)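 SRB proliferation/cytotoxicity assay; parental lines obtained from ATCC. The HeLa WT-βIII line was generated as described in earlier work. IC50 is the average of at least 3 independent experiments, each run with triplicate points.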

[3] = Induction of microtubule depolymerization in rat A10 cells incubated for over night by immunofluorescence method; type: cell-based
Outline: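 Rat A-10 cells were exposed overnight, fixed in cold methanol and stained for microtubules by indirect immunofluorescence with a β-tubulin antibody.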

HeLa [4] = assay: Cytotoxicity against human HeLa cells assessed as reduction in cell viability by Sulforhodamine B assay; type: functional, cell-based
Outline: (§2)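 SRB assay for antiproliferative/cytotoxic effect. HeLa WT-βIII and SK-OV-3-MDR1-6/6 lines were generated as described earlier and run alongside their parental lines.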

SK-OV-3 [5] = assay: Cytotoxicity against human SK-OV-3 cells assessed as reduction in cell viability by Sulforhodamine B assay; type: functional, cell-based; outline: as §1
SK-OV-3 [6] = assay: Cytotoxicity against human SK-OV-3 cells over expressing MDR1-6/6 assessed as reduction in cell viability by Sulforhodamine B assay; type: functional, cell-based; outline: as §2
A-431 = assay: Cytotoxicity against human A-431 cells assessed as reduction in cell viability by Sulforhodamine B assay; type: functional, cell-based
U-251 = assay: Cytotoxicity against human U-251 cells assessed as reduction in cell viability by Sulforhodamine B assay; type: functional, cell-based
Chorioallantoic membrane [7] = assay: Antiangiogenic activity in Leghorn chicken fertilized egg chorioallantoic membrane assessed as reduction in VEGF/bFGF stimulated neovascularization after 40 hrs by microscopic based CAM assay; type: functional, tissue-based; settings: Gallus gallus
Outline: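 VEGF/bFGF applied at saturation to a testing disk on the CAM. Compounds at various doses were added to the same disk 8 h later, then incubated 40 h more. Vessels were counted in 5–7 grids at 7.5X. Values are percent of growth-factor-only. IC50 by non-linear regression, 2–3 experiments, 2–5 replicates each.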

[8] = biological target: T3, Epidermal growth factor receptor (Homo sapiens, UniProt P00533); assay: Inhibition of EGFR in human A431 cells preincubated for 60 mins followed by EGF stimulation and measured after 10 mins by ELISA; type: cell-based, A-431
Bos taurus [9] = organism: Bos taurus; assay: Displacement of [3H]-colchicine from bovine brain tubulin at 5 uM after 10 mins by DEAE-cellulose filter method relative to control; type: tissue-based
Outline: (§3)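 Tubulin 0.1 mg/mL (1.0 μM) incubated at 37 °C with 5.0 μM [3H]colchicine and inhibitor at 1.0 or 5.0 μM.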

Bos taurus [10] = organism: Bos taurus; assay: Displacement of [3H]-colchicine from bovine brain tubulin at 1 uM after 10 mins by DEAE-cellulose filter method relative to control; type: tissue-based; outline: as §3
[11] = biological target: T3, Epidermal growth factor receptor; assay: Potency index, ratio of IC50 for sunitinib to IC50 for test compound for inhibition of EGFR in human A431 cell; settings: A-431
[12] = biological target: T1, Vascular endothelial growth factor receptor 2; assay: Potency index, ratio of IC50 for sunitinib to IC50 for test compound for inhibition of VEGFR2 in human U251 cells; type: cell-based; settings: U-251
[13] = biological target: T2, Platelet-derived growth factor receptor beta; assay: Potency index, ratio of IC50 for sunitinib to IC50 for test compound for inhibition of PDGFRbeta in human SH-SY5Y cells; type: cell-based
[14] = biological target: T1, Vascular endothelial growth factor receptor 2; assay: Potency index, ratio of IC50 for erlotinib to IC50 for test compound for inhibition of VEGFR2 in human U251 cells; type: cell-based; settings: U-251
[15] = biological target: T2, Platelet-derived growth factor receptor beta; assay: Potency index, ratio of IC50 for erlotinib to IC50 for test compound for inhibition of PDGFRbeta in human SH-SY5Y cells; type: cell-based
[16] = Ratio of EC50 for induction of microtubule depolymerization in rat A10 cells to IC50 for antiproliferative activity against human MDA-MB-435 cells
HeLa [17] = assay: Cytotoxicity against human HeLa cells over expressing WT-beta3 assessed as reduction in cell viability by Sulforhodamine B assay; type: functional, cell-based; outline: as §1
[18] = Resistant index, ratio of IC50 for cytotoxicity against human HeLa cells expressing WT-beta3 to IC50 for cytotoxicity against human HeLa cells; type: functional
[19] = Resistant index, ratio of IC50 for cytotoxicity against human SK-OV-3 cells over expressing MDR1-6/6 cells to IC50 for cytotoxicity against human SK-OV-3 cells; type: functional
Chorioallantoic membrane [20] = assay: Potency index, ratio IC50 for erlotinib to IC50 for test compound for antiangiogenic activity in Leghorn chicken fertilized egg chorioallantoic membrane; type: functional, tissue-based; settings: Gallus gallus

T2 sequence (P09619 whole entry): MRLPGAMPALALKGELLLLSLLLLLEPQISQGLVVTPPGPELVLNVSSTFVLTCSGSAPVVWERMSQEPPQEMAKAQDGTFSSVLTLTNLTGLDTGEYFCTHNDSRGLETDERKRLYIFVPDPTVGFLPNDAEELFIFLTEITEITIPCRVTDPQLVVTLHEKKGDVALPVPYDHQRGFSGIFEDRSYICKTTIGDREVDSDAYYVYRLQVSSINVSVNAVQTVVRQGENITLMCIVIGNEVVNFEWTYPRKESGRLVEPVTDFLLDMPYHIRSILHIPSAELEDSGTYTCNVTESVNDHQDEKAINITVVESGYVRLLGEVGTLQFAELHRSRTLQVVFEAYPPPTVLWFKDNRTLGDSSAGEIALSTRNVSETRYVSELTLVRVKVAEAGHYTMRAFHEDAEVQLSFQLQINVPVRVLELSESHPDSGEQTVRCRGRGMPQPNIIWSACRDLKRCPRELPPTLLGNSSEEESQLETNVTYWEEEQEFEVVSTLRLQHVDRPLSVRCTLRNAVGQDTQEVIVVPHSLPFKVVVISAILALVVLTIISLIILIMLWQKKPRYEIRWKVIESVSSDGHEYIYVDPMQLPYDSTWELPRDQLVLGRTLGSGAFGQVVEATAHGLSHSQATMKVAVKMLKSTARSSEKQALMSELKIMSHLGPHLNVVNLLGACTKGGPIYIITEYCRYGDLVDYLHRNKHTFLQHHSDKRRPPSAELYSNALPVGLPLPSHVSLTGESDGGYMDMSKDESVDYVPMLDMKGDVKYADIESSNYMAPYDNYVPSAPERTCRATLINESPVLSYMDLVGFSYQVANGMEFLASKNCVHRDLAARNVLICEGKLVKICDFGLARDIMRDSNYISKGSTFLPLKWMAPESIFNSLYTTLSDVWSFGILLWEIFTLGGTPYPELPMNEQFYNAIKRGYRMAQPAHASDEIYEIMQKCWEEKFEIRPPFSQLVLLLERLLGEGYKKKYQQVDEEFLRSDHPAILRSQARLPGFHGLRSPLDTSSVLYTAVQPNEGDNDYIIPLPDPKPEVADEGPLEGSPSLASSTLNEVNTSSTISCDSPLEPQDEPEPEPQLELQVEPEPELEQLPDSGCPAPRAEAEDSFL
T1 sequence (P35968 whole entry): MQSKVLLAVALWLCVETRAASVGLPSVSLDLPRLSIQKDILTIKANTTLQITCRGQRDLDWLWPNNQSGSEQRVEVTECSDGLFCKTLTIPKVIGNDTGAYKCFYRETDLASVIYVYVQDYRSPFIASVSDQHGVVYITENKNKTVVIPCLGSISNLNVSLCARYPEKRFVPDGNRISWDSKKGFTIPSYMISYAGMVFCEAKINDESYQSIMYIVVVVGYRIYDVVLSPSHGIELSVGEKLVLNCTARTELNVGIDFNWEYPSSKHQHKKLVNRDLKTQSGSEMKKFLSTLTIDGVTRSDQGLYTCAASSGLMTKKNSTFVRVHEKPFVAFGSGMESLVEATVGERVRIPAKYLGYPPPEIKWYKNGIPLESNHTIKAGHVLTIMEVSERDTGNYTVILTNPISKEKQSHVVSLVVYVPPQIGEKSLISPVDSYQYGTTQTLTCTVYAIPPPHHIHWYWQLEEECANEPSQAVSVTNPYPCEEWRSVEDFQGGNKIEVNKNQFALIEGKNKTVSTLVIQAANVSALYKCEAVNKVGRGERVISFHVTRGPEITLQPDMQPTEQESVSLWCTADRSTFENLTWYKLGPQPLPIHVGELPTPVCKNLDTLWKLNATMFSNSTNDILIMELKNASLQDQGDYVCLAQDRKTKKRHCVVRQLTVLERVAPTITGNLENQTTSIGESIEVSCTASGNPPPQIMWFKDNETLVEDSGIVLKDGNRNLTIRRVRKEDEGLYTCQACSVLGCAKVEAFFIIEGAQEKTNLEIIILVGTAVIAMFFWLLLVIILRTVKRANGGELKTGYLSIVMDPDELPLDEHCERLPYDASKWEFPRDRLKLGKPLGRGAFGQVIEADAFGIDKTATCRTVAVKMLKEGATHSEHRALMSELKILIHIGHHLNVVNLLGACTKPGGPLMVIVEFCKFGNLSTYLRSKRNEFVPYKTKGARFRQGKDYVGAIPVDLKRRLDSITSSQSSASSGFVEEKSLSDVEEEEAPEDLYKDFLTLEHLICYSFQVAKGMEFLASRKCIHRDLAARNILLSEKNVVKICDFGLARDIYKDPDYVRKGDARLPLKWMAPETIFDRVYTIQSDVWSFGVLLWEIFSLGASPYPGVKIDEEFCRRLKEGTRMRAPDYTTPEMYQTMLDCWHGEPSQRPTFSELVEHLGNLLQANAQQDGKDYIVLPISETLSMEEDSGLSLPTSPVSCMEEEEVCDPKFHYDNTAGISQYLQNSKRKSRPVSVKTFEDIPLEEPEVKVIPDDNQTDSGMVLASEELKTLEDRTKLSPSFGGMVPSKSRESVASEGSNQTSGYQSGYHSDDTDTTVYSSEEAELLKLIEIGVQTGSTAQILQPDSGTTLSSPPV
T3 sequence (P00533 whole entry): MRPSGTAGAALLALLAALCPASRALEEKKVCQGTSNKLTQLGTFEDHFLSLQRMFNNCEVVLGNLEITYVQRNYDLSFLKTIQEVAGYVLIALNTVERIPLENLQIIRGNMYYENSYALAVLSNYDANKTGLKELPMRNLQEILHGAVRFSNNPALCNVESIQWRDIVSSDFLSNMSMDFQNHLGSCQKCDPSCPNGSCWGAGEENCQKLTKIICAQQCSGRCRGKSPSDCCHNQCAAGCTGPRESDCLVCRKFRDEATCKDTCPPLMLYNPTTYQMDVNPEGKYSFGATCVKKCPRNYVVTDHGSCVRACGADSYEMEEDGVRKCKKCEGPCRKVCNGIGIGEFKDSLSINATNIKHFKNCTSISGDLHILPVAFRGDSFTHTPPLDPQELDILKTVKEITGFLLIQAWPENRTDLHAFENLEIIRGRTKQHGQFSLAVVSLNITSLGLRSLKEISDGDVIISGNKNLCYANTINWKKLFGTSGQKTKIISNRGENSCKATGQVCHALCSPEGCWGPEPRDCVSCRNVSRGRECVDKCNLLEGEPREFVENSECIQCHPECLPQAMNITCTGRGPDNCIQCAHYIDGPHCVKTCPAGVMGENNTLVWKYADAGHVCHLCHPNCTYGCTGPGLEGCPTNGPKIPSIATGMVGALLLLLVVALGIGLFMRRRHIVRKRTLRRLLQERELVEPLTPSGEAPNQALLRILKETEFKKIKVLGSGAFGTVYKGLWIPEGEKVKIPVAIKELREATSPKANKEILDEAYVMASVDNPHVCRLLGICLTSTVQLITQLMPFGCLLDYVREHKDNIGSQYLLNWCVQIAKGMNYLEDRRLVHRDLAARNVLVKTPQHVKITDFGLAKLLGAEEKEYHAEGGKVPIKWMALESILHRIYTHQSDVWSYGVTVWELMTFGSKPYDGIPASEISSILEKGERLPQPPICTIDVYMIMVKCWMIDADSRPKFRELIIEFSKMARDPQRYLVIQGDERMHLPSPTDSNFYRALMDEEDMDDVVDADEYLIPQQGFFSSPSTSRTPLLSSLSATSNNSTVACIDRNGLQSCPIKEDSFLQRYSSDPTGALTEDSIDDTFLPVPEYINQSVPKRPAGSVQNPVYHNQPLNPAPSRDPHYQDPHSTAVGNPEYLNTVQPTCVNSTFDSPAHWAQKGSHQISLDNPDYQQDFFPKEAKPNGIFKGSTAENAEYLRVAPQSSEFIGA

IC50 [1] [nM]	IC50 [2] [nM]	IC50 [8] [nM]	Structure (SMILES)	IC50 (MDA-MB-435) [nM]	EC50 [3] [nM]	IC50 (HeLa [4]) [nM]	IC50 (SK-OV-3 [5]) [nM]	IC50 (SK-OV-3 [6]) [nM]	IC50 (A-431) [nM]	IC50 (U-251) [nM]	IC50 (Chorioallantoic membrane [7]) [nM]	Ratio [16]	IC50 (HeLa [17]) [nM]	Ratio IC50 [18]	Ratio IC50 [19]	also measured
14.7	232	8.7	CSc1ccc(N(C)c2nc(C)nc3ccccc23)cc1						2.9	4.9						inhibition (Bos taurus [9]): 99%; inhibition (Bos taurus [10]): 91%
			CSc1ccc(N(C)c2ncnc3ccccc23)cc1	7.8	12.3	8.5	13.6	15.6				1.6	7.3	0.6	1.1	
16.8	29.4	10.6	COc1cccc2cc(N(C)c3nc(C)nc4ccccc34)ccc12	2	2.4	2.5	2.9	3.5	5.3	4.2		1.2	1.7	0.7	1.2	inhibition (Bos taurus [9]): 98%; inhibition (Bos taurus [10]): 88%
9.3	7.8	5	COc1ccc2c(c1)CCCN2c1nc(C)nc2ccccc12	1.1	3	1.2	1.5	2.2	2.5	3.1	3100	2.7	1.2	1	1.5	Ratio IC50 (Chorioallantoic membrane [20]): 9.4
97.5	76.6	3.6	COc1ccc(N(C)c2nc(Cl)nc3ccccc23)cc1						1.2	32.5	130000					inhibition (Bos taurus [9]): 99%; inhibition (Bos taurus [10]): 92%
			C#Cc1cccc(Nc2ncnc3cc(OCCOC)c(OCCOC)cc23)c1 [ERLOTINIB]								3100					
			COc1ccc(/C=C\c2cc(OC)c(OC)c(OC)c2)cc1O [COMBRETASTATIN A4]		9.8											
			COc1ccc(N(C)c2ncnc3ccccc23)cc1	7.1	8.2	8.6	10.4	14.3				1.2		0.9	1.4	
			COc1cccc2cc(N(C)c3nc(Cl)nc4ccccc34)ccc12	1.4	1.9	2.8	2.8	2.6				1.4	1.6	0.6	0.9	
			CSc1ccc(N(C)c2nc(Cl)nc3ccccc23)cc1	2.7	2.7	5	3.3	3.5				1	3.2	0.6	1.1	

Structure (SMILES)	IC50 [1] [nM]	IC50 [2] [nM]	IC50 [8] [nM]	IC50 (MDA-MB-435) [nM]	EC50 [3] [nM]	IC50 (HeLa [4]) [nM]	IC50 (SK-OV-3 [5]) [nM]	IC50 (SK-OV-3 [6]) [nM]	IC50 (A-431) [nM]	IC50 (U-251) [nM]	IC50 (Chorioallantoic membrane [7]) [nM]	Ratio [16]	IC50 (HeLa [17]) [nM]	Ratio IC50 [18]	Ratio IC50 [19]	also measured
COc1ccc2c(c1)CCCN2c1nc(Cl)nc2ccccc12	55.2	80.6		0.7	2	0.6	0.8	1	1.8	14.8	41400					
COc1ccc(N(C)c2nc(C)nc3ccccc23)cc1 [VERUBULIN]	8.4	5.6	2.8	1.7	2.1	2	2.2	2.6	0.9		2800	1.2	1.5	0.8	1.2	Ratio IC50 [11]: 61; Ratio IC50 [12]: 2; Ratio IC50 [13]: 15; Ratio IC50 [14]: 15; Ratio IC50 [15]: 2
COc1ccc2c(c1)CCCN2c1ncnc2ccccc12	111	54	48.9	12.4	23.4	16.8	18.1	23.4	16.3	27.8		1.9	13.1	0.8	1.3	
